Laboratory results from ChEMBL document CHEMBL1136610, “Dehydrophenylalanine derivatives as VLA-4 integrin antagonists” (Bioorg Med Chem Lett, 2003).

Tests used:
[1] = target: T1, Integrin alpha-4/beta-1 (Homo sapiens, UniProt P05556+P13612); test: Inhibition of VLA-4 to VCAM-1 binding in Jurkat cell adhesion assay; format: cell-based
Summary of the method: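 Jurkat cells expressing VLA-4 incubated 30 min at 37 °C with test compounds on human 2-domain VCAM-1-Fc, which was immobilised on the plate via anti-human Fc. Plates washed and adherent cells stained with Rose Bengal. Reported as IC50.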

[2] = species: Rattus norvegicus; test: Clearance rate constant using isolated perfused rat liver (IPRL) assay; format: ADME
[3] = target: T1, Integrin alpha-4/beta-1; test: Inhibition of VLA-4 to VCAM-1 binding; format: protein-complex assay
Summary of the method: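 Test compounds titrated into a solution of 2-domain VCAM-Fc-Ig, then added to assay wells. Buffer: TBS with 1% BSA, 1 mM MnCl2 and 0.1% Tween. Incubated 2 h at room temperature, then washed. Bound VCAM detected with peroxidase-coupled anti-human Fc. Reported as IC50.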

T1 sequence (P05556 whole entry): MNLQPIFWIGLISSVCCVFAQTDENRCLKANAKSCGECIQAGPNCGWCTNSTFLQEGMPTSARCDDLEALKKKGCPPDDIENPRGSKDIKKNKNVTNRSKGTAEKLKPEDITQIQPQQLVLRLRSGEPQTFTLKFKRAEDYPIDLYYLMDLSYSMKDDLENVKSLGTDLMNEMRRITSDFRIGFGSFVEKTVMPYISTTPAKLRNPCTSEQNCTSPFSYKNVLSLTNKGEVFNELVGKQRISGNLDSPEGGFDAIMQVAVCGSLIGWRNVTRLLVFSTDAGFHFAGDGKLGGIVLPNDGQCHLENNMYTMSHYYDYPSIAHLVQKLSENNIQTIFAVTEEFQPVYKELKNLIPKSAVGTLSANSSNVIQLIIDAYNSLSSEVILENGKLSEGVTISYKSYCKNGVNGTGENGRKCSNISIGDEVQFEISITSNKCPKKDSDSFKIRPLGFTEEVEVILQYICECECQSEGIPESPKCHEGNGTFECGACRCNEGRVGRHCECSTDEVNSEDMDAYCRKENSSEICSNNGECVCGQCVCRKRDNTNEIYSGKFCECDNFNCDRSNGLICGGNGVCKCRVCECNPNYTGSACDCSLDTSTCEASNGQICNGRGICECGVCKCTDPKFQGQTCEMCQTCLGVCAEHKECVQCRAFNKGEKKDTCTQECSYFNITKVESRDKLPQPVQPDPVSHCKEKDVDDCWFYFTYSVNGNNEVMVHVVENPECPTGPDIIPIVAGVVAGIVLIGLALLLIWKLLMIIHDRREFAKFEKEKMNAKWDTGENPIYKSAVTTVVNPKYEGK
T1 sequence (P13612 whole entry): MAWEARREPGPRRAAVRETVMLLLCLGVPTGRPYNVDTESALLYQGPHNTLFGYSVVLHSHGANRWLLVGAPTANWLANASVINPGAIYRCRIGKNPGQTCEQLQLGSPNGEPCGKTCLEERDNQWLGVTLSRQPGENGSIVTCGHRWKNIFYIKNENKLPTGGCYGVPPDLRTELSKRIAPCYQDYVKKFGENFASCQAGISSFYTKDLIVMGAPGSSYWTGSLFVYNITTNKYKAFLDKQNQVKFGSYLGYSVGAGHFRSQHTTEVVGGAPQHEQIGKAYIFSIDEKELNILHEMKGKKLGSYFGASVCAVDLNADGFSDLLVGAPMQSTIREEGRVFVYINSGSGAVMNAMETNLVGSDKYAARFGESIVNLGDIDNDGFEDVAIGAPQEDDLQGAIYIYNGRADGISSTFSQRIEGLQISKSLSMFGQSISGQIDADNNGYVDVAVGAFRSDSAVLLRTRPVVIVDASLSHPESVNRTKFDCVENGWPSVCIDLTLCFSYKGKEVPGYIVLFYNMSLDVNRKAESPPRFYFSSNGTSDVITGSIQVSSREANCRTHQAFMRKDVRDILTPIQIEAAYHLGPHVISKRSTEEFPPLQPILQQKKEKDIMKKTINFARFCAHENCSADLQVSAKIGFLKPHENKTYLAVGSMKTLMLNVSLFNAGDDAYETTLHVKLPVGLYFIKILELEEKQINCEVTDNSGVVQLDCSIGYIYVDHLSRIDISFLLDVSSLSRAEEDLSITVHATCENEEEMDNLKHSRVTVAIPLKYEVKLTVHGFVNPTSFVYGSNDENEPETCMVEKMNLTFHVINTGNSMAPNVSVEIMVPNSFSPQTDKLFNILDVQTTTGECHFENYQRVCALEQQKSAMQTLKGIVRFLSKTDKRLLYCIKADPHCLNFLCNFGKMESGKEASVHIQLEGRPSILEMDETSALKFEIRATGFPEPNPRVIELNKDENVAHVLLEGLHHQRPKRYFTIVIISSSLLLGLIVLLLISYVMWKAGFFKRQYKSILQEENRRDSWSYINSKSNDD

`CC(=O)N1CSC[C@@H]1C(=O)N/C(=C\c1ccc(NC(=O)c2c(Cl)cccc2Cl)cc1)C(=O)O` showed an IC50 [1] of 0.14 µM, a k [2] of 3.9 h⁻¹ and an IC50 [3] of 0.005 µM.
In the case of `CC(=O)N1CSC[C@@H]1C(=O)N/C(=C\c1ccc(OCc2c(Cl)cccc2Cl)cc1)C(=O)O`, the IC50 [1] is reported as 5 µM, the k [2] is reported as 4.1 h⁻¹ and the IC50 [3] is reported as 2.8 µM.
`CC(C)(C)C(=O)N/C(=C/c1ccc(NC(=O)c2c(Cl)cccc2Cl)cc1)C(=O)O` was tested, and the IC50 [1] was 80 µM and the IC50 [3] was 2.7 µM.
`O=C(O)C1=Cc2ccc(NC(=O)c3c(Cl)cncc3Cl)cc2NC(c2cccnc2Cl)=N1` was tested, and the IC50 [1] was 0.41 µM, the k [2] was 5.3 h⁻¹ and the IC50 [3] was 0.055 µM.
`CC(=O)N1CSC[C@@H]1C(=O)N/C(=C/c1ccc(NC(=O)c2c(Cl)cccc2Cl)cc1)C(=O)O` was tested, and the IC50 [1] was 29 µM, the k [2] was 0.7 h⁻¹ and the IC50 [3] was 0.4 µM.
With `CC(=O)N1CSC[C@@H]1C(=O)N/C(=C/c1ccc(NC(=O)c2c(Cl)cncc2Cl)cc1)C(=O)O` the IC50 [1] was 0.2 µM, the k [2] was 1.2 h⁻¹ and the IC50 [3] was 0.06 µM.
`O=C(O)/C(=C\c1ccc(NC(=O)c2c(Cl)cncc2Cl)cc1)NC(=O)c1cccnc1Cl` gave an IC50 [1] of 8.5 µM, a k [2] of 1.5 h⁻¹ and an IC50 [3] of 0.066 µM.
With `O=C(O)/C(=C/c1ccc(NC(=O)c2c(Cl)cncc2Cl)cc1)NC(=O)c1cccnc1Cl` the IC50 [1] was 0.07 µM, the k [2] was 3.9 h⁻¹ and the IC50 [3] was 0.0014 µM.
Molecule `CC(=O)N1CSC[C@@H]1C(=O)N/C(=C\c1ccc(NC(=O)c2c(Cl)cncc2Cl)cc1)C(=O)O` has an IC50 [1] of 0.025 µM, a k [2] of 4.4 h⁻¹ and an IC50 [3] of 0.002 µM.
`O=C(O)/C(=C/c1ccc(OCc2c(Cl)cncc2Cl)cc1)NC(=O)c1cccnc1Cl` showed an IC50 [1] of 14 µM and an IC50 [3] of 0.14 µM.
Molecule `CC(=O)N1CSCC1C(=O)N/C(=C/c1ccc(OCc2c(Cl)cccc2Cl)cc1)C(=O)O` (stereo not drawn) has an IC50 [1] of 83 µM, a k [2] of 0.4 h⁻¹ and an IC50 [3] of 7.4 µM.
Molecule `O=C(O)/C(=C/c1ccc(OCc2c(Cl)cccc2Cl)cc1)NC(=O)c1cccnc1Cl` has an IC50 [1] of 7.1 µM, a k [2] of 3.7 h⁻¹ and an IC50 [3] of 0.22 µM.
Work on `CC(C)(C)C(=O)N/C(=C\c1ccc(NC(=O)c2c(Cl)cccc2Cl)cc1)C(=O)O` yielded an IC50 [1] of 3.7 µM, a k [2] of 4.8 h⁻¹ and an IC50 [3] of 0.05 µM.
`CC(=O)N1CSC[C@H]1C(=O)N/C(=C/c1ccc(OCc2ccccc2)cc1)C(=O)O` was tested, and the IC50 [1] was 20 µM, the k [2] was 0.6 h⁻¹ and the IC50 [3] was 1.5 µM.
Molecule `CC(=O)N1CSC[C@H]1C(=O)N/C(=C\c1ccc(OCc2ccccc2)cc1)C(=O)O` has an IC50 [1] of 71 µM, a k [2] of 3.8 h⁻¹ and an IC50 [3] of 2.2 µM.
